Experimental data pooled from the literature.
Protocols differ between the studies behind these lines.

O=c1c2c([nH]c3cc(Oc4cccc(OC(F)(F)F)c4)ccc13)CCCC2 — half-life (metabolic stability; mouse, liver microsomes; 1 µM, pH 7.4): > 60 min
Cc1cc(S(=O)(=O)NC2CC(N3CC[C@@H](OC4CN(c5cccc6c5n(C)c(=O)n6C5CCC(=O)NC5=O)C4)[C@H](F)C3)C2)ccc1Nc1ncc(C(F)(F)F)c(N2CCC[C@](C)(O)C2)n1 (some centres unmarked) — Papp A→B (MDCK; Caco-2; 1 µM, 2 h, pH 7.4): 0.9 ×10⁻⁶ cm/s
CCCN(CCC)CCOc1ccc2c(=O)c3c([nH]c2c1)CCCC3 — half-life (metabolic stability; mouse, liver microsomes; 1 µM, pH 7.4): 26.9 min
Cc1cc(S(=O)(=O)NC2CC(N3CCN(CC4CCN(c5ccc6c(c5F)n(C)c(=O)n6C5CCC(=O)NC5=O)CC4)CC3)C2)ccc1Nc1ncc(C(F)(F)F)c(N2CCCC(C)(O)C2)n1 (centres unmarked) — Papp A→B (MDCK; Caco-2; 1 µM, 2 h, pH 7.4): 1.9 ×10⁻⁶ cm/s
CCCN(CCC)CCNc1ccc2c(=O)c3c([nH]c2c1)CCCC3 — half-life (metabolic stability; mouse, liver microsomes; 1 µM, pH 7.4): 16.9 min
O=C(CN1CCN(c2ccc(Cl)cc2)CC1)Nc1ccc(C(=O)C=Cc2ccccc2)cc1 — viability (MCF-10A; cell growth or viability, MTT; 50 µM, 96 h): 85%
Cc1cc(S(=O)(=O)NC2CC(N3CCN(CC4CCN(c5cccc6c5n(C)c(=O)n6C5CCC(=O)NC5=O)CC4)CC3)C2)ccc1Nc1ncc(C(F)(F)F)c(N2CCC[C@](C)(O)C2)n1 (some centres unmarked) — Papp A→B (MDCK; Caco-2; 1 µM, 2 h, pH 7.4): 1.2 ×10⁻⁶ cm/s
O=c1c2ccccc2[nH]c2cc(Oc3ccc(OC(F)(F)F)cc3)ccc12 — half-life (metabolic stability; mouse, liver microsomes; 1 µM, pH 7.4): 26.9 min
Nc1nc(S)nc(O)c1N=Cc1cn(-c2ccccc2)nc1-c1ccccc1 — CC50 (MCF-10A; cell growth or viability; 48 h): > 30 µM
Cc1cc(S(=O)(=O)N[C@H]2CC[C@H](N3CCN(CC4CCN(c5cccc6c5n(C)c(=O)n6C5CCC(=O)NC5=O)CC4)CC3)CC2)ccc1Nc1ncc(C(F)(F)F)c(N2CCC[C@](C)(O)C2)n1 (some centres unmarked) — Papp A→B (MDCK; Caco-2; 1 µM, 2 h, pH 7.4): 0.7 ×10⁻⁶ cm/s
COc1ccc(N2CCN(CC(=O)Nc3ccc(C(=O)C=Cc4ccc(C)cc4)cc3)CC2)cc1 — viability (MCF-10A; cell growth or viability, MTT; 50 µM, 96 h): 90%
COc1ccc(-c2nn(-c3ccccc3)cc2C=Nc2c(N)nc(S)nc2O)cc1 — CC50 (MCF-10A; cell growth or viability; 48 h): > 40 µM
COc1ccc(C2CC(c3ccc(NC(=O)CN4CCN(c5ccc(Cl)cc5)CC4)cc3)=NN2C(C)=O)cc1 (centres unmarked) — viability (MCF-10A; cell growth or viability, MTT; 50 µM, 96 h): 86%
O=c1c2c([nH]c3cccc(Oc4ccc(OC(F)(F)F)cc4)c13)CCCC2 — half-life (metabolic stability; mouse, liver microsomes; 1 µM, pH 7.4): 11.9 min
CNS(=O)(=O)c1ccc(Nc2ncc(C(F)(F)F)c(N3CCC[C@](C)(O)C3)n2)c(C)c1 — Papp A→B (MDCK; Caco-2; 1 µM, 2 h, pH 7.4): 16 ×10⁻⁶ cm/s
COc1ccc(N2CCN(CC(=O)Nc3ccc(C4=NN(C(C)=O)C(c5ccccc5)C4)cc3)CC2)cc1 (centres unmarked) — viability (MCF-10A; cell growth or viability, MTT; 50 µM, 96 h): 87%
Cc1cc(S(=O)(=O)N[C@]2(C)C[C@H](N3CCN(CC4CCN(c5ccc6c(c5F)n(C)c(=O)n6C5CCC(=O)NC5=O)CC4)CC3)C2)ccc1Nc1ncc(C(F)(F)F)c(N2CCC[C@](C)(O)C2)n1 (some centres unmarked) — Papp A→B (MDCK; Caco-2; 1 µM, 2 h, pH 7.4): 3.2 ×10⁻⁶ cm/s
O=c1c2ccc(OCc3cccc(OC(F)(F)F)c3)cc2[nH]c2ccc(Cl)c(F)c12 — half-life (metabolic stability; mouse, liver microsomes; 1 µM, pH 7.4): > 60 min
COc1ccc(C2CC(c3ccc(NC(=O)CN4CCN(c5ccc(OC)cc5)CC4)cc3)=NN2C(C)=O)cc1 (centres unmarked) — viability (MCF-10A; cell growth or viability, MTT; 50 µM, 96 h): 92%
Cc1cc(S(=O)(=O)NC2CC(N3CCN(CC4CCN(c5ccc(NC6CCC(=O)NC6=O)cc5C)CC4)CC3)C2)ccc1Nc1ncc(C(F)(F)F)c(N2CCC[C@](C)(O)C2)n1 (some centres unmarked) — Papp A→B (MDCK; Caco-2; 1 µM, 2 h, pH 7.4): 3.5 ×10⁻⁶ cm/s
COc1ccc(N2CCN(CC(=O)Nc3ccc(C(=O)C=Cc4ccc(Br)cc4)cc3)CC2)cc1 — viability (MCF-10A; cell growth or viability, MTT; 50 µM, 96 h): 90%
C[C@H]1Oc2cc(cnc2N)-c2c(nn(C)c2C#N)CN(C)C(=O)c2ccc(F)cc21 — concentration (male Sprague-Dawley rat, brain; oral, 10 mg/kg, 1 h, single dose): 495 ng/g
O=c1c2ccc(OCc3ccc(C(F)(F)F)cc3)cc2[nH]c2cc(Cl)cc(F)c12 — half-life (metabolic stability; mouse, liver microsomes; 1 µM, pH 7.4): > 60 min
COc1ccc(N2CCN(CC(=O)Nc3ccc(C4=NN(C(C)=O)C(c5ccc(Cl)cc5Cl)C4)cc3)CC2)cc1 (centres unmarked) — viability (MCF-10A; cell growth or viability, MTT; 50 µM, 96 h): 89%
CN(C)CCOc1ccc2c(=O)c3c([nH]c2c1)CCCC3 — half-life (metabolic stability; mouse, liver microsomes; 1 µM, pH 7.4): 34.3 min
CC(=O)N1N=C(c2ccc(NC(=O)CN3CCN(c4ccc(Cl)cc4)CC3)cc2)CC1c1ccc(C)cc1 (centres unmarked) — viability (MCF-10A; cell growth or viability, MTT; 50 µM, 96 h): 89%
